Assay outcomes deposited in PubChem BioAssay by Johns Hopkins Ion Channel Center.
An excerpt weighted towards active compounds, which were near 3.8% of everything screened.
hERG rescue – compounds protecting human hERG from proarrhythmic drug block | activation (rescue from dofetilide block), less the hit threshold, % at 10 µM | Q12809 | CHO-hERG, FluxOR thallium flux, dofetilide IC70 present | 310,000 compounds, 0.51% hits | AID 1511;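 active = activation above the mean of controls blocked by dofetilide plus 5 SD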;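 note: thallium influx through hERG after potassium depolarization seen as dye fluorescence rise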
KCNK3 inh – human KCNK3 channel inhibition, primary screen. O14649. CHO-KCNK3 thallium flux, FluxOR fluorescence; hits give low values. B-score at 10 µM. 340,000 compounds, 0.84% hits. AID 602410;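 active = B-score under library mean minus 4 SD, starting fluorescence ratio at most library mean plus 5 SD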;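 note: more negative B-score means stronger inhibition of thallium flux through KCNK3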
Target sequence (O14649 whole entry, looked up): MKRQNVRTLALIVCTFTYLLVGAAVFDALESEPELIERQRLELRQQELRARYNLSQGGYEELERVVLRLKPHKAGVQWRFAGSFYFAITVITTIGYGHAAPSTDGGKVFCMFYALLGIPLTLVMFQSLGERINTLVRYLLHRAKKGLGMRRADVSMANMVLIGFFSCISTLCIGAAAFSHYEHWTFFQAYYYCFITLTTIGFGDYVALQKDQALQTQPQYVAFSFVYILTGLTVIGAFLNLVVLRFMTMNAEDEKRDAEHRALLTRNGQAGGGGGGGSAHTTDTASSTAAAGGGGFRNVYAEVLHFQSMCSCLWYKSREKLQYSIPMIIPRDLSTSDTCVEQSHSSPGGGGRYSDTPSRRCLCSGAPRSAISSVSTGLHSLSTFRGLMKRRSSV
KCNQ1 act – potentiators or activators of human KCNQ1 potassium channel; P51787; CHO-K1 KCNQ1, thallium flux FluxOR fluorescence; hits give high values; B-score at 10 µM; 310,000 compounds, 0.35% hits; AID 2648;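 active = fluorescence ratio B-score, a plate-corrected score, at least three library SD, with initial intensity B-score within 5 SD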
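Test system: CHO-K1 cells stably expressing KCNQ1 / Medium: assay buffer / Also added: depolarizing K+/Tl+ stimulus, K2SO4 and Tl2SO4 each 12.5 mM in 5x stock / Incubation: 90 min dye loading and 20 min compound exposure, both at room temperature / Signal: thallium influx via FluxOR fluorescence, kinetic imaging / Evaluation: B score of baseline-normalized fluorescence ratio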
Kir21 inh – Kir2.1 (mouse) channel inhibition; P35561; HEK293-Kir2.1, FluxOR thallium flux fluorescence; hits give low values; B-score at 10 µM; 310,000 compounds, 0.85% hits;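 active = fluorescence ratio B-score at or below minus 3 SD of library scores, with starting-brightness B-score within 2 SD, cut at about -4.2 in these data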;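 note: channel flux triggered by added potassium and thallium sulfate stimulus; B-score of peak minus minimum fluorescence over baseline after thallium stimulus; more negative B-score means stronger Kir2.1 block with less thallium influx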
KCNQ1 inh – blocks the human KCNQ1 potassium channel; P51787; CHO-K1 KCNQ1, FluxOR thallium flux fluorescence; hits give high values; B-score at 10 µM; 310,000 compounds, 1.3% hits; AID 2642;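 active = compounds whose thallium flux B-score, printed positive for inhibition, exceeds three library SD while starting fluorescence stays within three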;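 note: channel opened by potassium depolarization with thallium stimulus after 20 min compound exposure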
KCNK9 inh – blocks the human KCNK9 two-pore domain potassium channel; HEK293 KCNK9, FluxOR thallium flux fluorescence; hits give low values; B-score at 10 µM; Q9NPC2; AID 488922; 310,000 compounds, 1.2% hits;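 active = ratio B-score over 3 SD below the library mean, with starting fluorescence within 5 SD of its mean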;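 note: negative B-score means less thallium flux so channel inhibition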
Target sequence (Q9NPC2 whole entry, looked up, the tested form may be a part): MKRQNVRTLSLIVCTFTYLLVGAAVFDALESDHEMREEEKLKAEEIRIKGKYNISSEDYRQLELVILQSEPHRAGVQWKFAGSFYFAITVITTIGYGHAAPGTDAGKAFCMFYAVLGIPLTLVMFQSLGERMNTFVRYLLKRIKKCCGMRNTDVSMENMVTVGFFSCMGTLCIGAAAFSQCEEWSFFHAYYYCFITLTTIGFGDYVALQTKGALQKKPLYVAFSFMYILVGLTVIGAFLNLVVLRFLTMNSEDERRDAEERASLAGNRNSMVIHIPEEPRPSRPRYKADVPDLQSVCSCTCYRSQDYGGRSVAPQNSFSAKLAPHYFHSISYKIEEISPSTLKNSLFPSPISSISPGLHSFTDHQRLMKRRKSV
Each line names hits and unclear results; the compound was inactive in the other large screens.

Cc1cnc(C(=O)N2CCCC(N3CCN(c4ccccc4C)CC3)C2)cn1 (configuration not stated)	none
Cc1ccc(NC(=O)CSCC(=O)Nc2cc(Cl)ccc2N2CCOCC2)cc1	KCNQ1 inh 6
Cn1nc(C(F)(F)F)c(/C=N/OC(=O)c2ccccc2)c1SCc1ccccc1Cl	KCNK9 inh -7.89
CCC(CC)C(=O)OCC(=O)Nc1cccc(S(=O)(=O)N(C)c2ccccc2)c1	KCNK9 inh -7.2
CCn1cc(S(=O)(=O)NCc2ccc(OC)cc2)cn1	none
Cc1cccc(NC(=S)N/N=C/c2c[nH]c3ccccc23)c1	none
O=C(Cn1cccn1)N1CCCC(N2CCN(c3ccccc3F)CC2)C1 (configuration not stated)	none
OCC1(CCCc2ccccc2)CCN(C2CCSCC2)CC1	none
COc1cccc2cc(C(=O)NCCc3c[nH]c4ccccc34)c(=O)oc12	none
COC(=O)c1cc(NC(=O)c2cc(-c3ccc(Cl)cc3)oc2C(F)(F)F)ccc1N1CCOCC1	KCNQ1 inh 7
CC[n+]1ccccc1/C=C1\Sc2ccc(C)cc2N1C	KCNQ1 inh 7
CNC[C@@H](CC1CCCCC1)NC[C@H](CC(C)C)NCCc1cccc(C(F)(F)F)c1	Kir21 inh -8.8, KCNQ1 inh 9
CN(Cc1ccc(Cl)c(Cl)c1)C(=O)C1=CC=CN2CCS(=O)(=O)N=C12	none (no result: hERG rescue, KCNQ1 act, Kir21 inh, KCNQ1 inh, KCNK9 inh)
COc1ccc(S(=O)(=O)N2CCCCC2)cc1NC(=O)c1ccco1	none
CCn1cc(Br)c(C(=O)Nc2ccccc2C(=O)OC)n1	KCNK9 inh -6.6
Cc1ccc(C(=O)Cn2c(N3CCOCC3)nc3c2c(=O)n(C)c(=O)n3C)cc1	hERG rescue 5.0
Cn1ccnc1C(=O)c1ccc(NN)c([N+](=O)[O-])c1	none
Cc1ccc(C)n1-c1sc2c(c1C#N)CCC(C)C2 (configuration not stated)	KCNK9 inh -7.38
CCN(CC)C(=O)CC(c1ccccc1)c1ccco1 (configuration not stated)	none
COC(=O)[C@@]12CCCCN1[C@H](c1ccc(-c3ccc4c(c3)OCO4)c(OC)c1)[C@@H]1C(=O)N(C)C(=O)[C@@H]12	none (no result: hERG rescue, KCNQ1 act, Kir21 inh, KCNQ1 inh, KCNK9 inh)
CC(C)N1C(=O)/C(=C/c2nc3ccccc3c(=O)n2-c2ccccc2)c2ccccc21	KCNQ1 inh 6
Fc1ccccc1-c1nc(NC2CCCC2)c2ccccc2n1	KCNQ1 inh 6
C[C@H](CO)N1C[C@H](C)[C@@H](CN(C)CC2CCCCC2)Oc2c(NC(=O)CCC(F)(F)F)cccc2C1=O	none (no result: hERG rescue, KCNQ1 act, Kir21 inh, KCNQ1 inh, KCNK9 inh)
COc1ccc2c(c1)c(/C=C/c1cc[n+](C)cc1)cn2C	KCNK9 inh -8
O=[N+]([O-])c1ccc(NNC(=S)Nc2ccc(F)cc2)cc1	KCNQ1 inh 7
CN(C)c1ccc(NC(=O)Nc2cccc(Cl)c2)cc1	none
O=C(NCCN1CCN(Cc2ccccc2)CC1)Nc1cc(Cl)cc(Cl)c1	KCNQ1 inh 6
O=C(c1ccco1)N1CCCN(Cc2nc(-c3ccc4c(c3)OCO4)no2)CC1	none
CC(=O)c1ccc(S(=O)(=O)N2CCCc3ccccc32)cc1	none
CC(C)[C@H](NC(=O)c1cc2cc(Cl)ccc2n1C)C(=O)N[C@@H](C(=O)O)c1ccccc1	none
CCCCC(Nc1ncnc2ccccc12)C(=O)O (configuration not stated)	KCNQ1 act 16
CCC(=O)c1ccccc1OCCN1C(=O)NC(C)(C)C1=O	none
O=[N+]([O-])c1cc2oc3c(c2c(C=NCc2ccccc2)c1O)CCCC3	none
O=C(NNC(=S)NC(=O)c1ccc(Br)cc1)c1ccc([N+](=O)[O-])cc1	none
C[C@H]1CN(S(=O)(=O)c2c(F)cccc2F)CCN1S(=O)(=O)c1ccc2c(c1)OCCO2	none (no result: hERG rescue, KCNQ1 act, Kir21 inh, KCNQ1 inh, KCNK9 inh)
COc1cc(/C=C2\C(=O)ON=C2c2ccccc2)cc(Br)c1O	Kir21 inh -6.6, KCNQ1 inh 7
COC(=O)[C@H](CC(C)C)NCc1cccc(CN[C@@H](CC(C)C)C(=O)OC)c1	Kir21 inh -4.3
COc1cccc(CNC23CC4CC(CC(C4)C2)C3)c1OCc1ccccc1	KCNQ1 inh 6
CCC(=O)OCc1c(C(F)(F)F)nn(C)c1Sc1ccc(Cl)cc1	Kir21 inh -4.9
O=C(Cc1ccccc1Cl)Nc1ccc(S(=O)(=O)Nc2nccs2)cc1	none
COc1cccc(OC)c1OCCCCCc1c(C)n[nH]c1C	Kir21 inh -4.5
O=C(Nc1nncs1)C1COc2ccccc2O1 (configuration not stated)	none
CCOc1ccc(NS(=O)(=O)c2ccc(OC)c(C)c2)cc1	Kir21 inh -7.5
COc1cc(Br)cc2cc(C(=O)N3CCOCC3)c(=O)oc12	none
Cc1cccc2cc(CN(Cc3cccnc3)C(=O)c3cccs3)c3nnnn3c12	none (no result: KCNK3 inh)
Cc1cnnn1-c1ccc(C(=O)CCl)cc1	KCNQ1 inh 6
Cc1cc(N2CCCC2)ccc1NC(=O)COc1cccc(C(F)(F)F)c1	none
Cc1cc(/C=N/n2c(COc3ccccc3C)nc3ccccc3c2=O)c(O)c([N+](=O)[O-])c1	KCNQ1 inh 14
O=C(Nc1cccc(N2C(=O)C=CC2=O)c1)c1cccs1	Kir21 inh -5.9
Cc1ccccc1NC(=S)N1CCCN(Cc2ccc(F)cc2)C1	Kir21 inh -4.5
Cc1cc(-c2cc(-c3ccc(Cl)cc3)nc(N)c2C#N)co1	Kir21 inh -4.9
CCOc1ccc(N=C2NC(=O)S/C2=C\c2ccc(Cl)cc2)cc1	hERG rescue 11.1
COc1ccc(-c2c(C)nn(-c3ccccc3)c2N)cc1OC	hERG rescue 4.7
CS(=O)(=O)c1nc(-c2ccco2)cc(C(F)(F)F)n1	KCNQ1 inh 7 (no result: KCNK3 inh)
COc1ccc(C(=O)C2CCCN(C(=O)/C=C/c3cnc[nH]3)C2)c(C)c1 (configuration not stated)	none
CCOc1ccc(S(=O)(=O)N2CCCC(C(=O)NCCN3CCOCC3)C2)cc1Cl (configuration not stated)	KCNQ1 act 9
